Measured values gathered from unrelated publications.
Compare with care: the assays were run in different laboratories.
Target: AP2-associated protein kinase 1 (AAK1, Homo sapiens, UniProt Q2M2I8)

The remaining binding of `COc1ncc2cc3ccccc3nc2c1C#N` is reported as 96% (cell-free assay; competition with immobilised ligand; 5 µM).
`c1cncc(-c2cccc(Nc3nccc(NC4CCCCC4)n3)c2)c1` has a remaining binding of 33% (binding; competition with immobilised ligand; 10 µM).
For `CC1CCCN1c1nccc(-c2cnn3ncccc23)n1` (stereo not shown), the remaining binding was 100% (binding; 1 µM).
For `O=C(NCc1ncc(C(F)(F)F)cc1Cl)c1ccc2c(c1)C1(CCS(=O)(=O)CC1)[C@@H](C1CC1)N2S(=O)(=O)c1ccc(F)cc1`, the remaining binding was 100% (binding; 1 µM).
`O=C(c1ccc(Nc2nccc(-c3cc4ccccc4s3)n2)cc1)N1CCC(N2CCCC2)CC1` gave a remaining binding of 21% (binding; competition with immobilised ligand; 1 µM).
With `CNC(=O)[C@@H]1CC[C@@H](n2c(-c3ccc4cnccc4c3)nc3ccc(C(=O)NCc4cccc(C(N)=O)c4)cc32)C1` the remaining binding was 93% (binding; competition with immobilised ligand; 1 µM).
The remaining binding of `CN(C)c1nccc(-c2cnn3ncccc23)n1` is reported as 75% (binding; 1 µM).
With `O=C(NCCCN1CCOCC1)c1ccc(Nc2ncc(Cl)c(-c3ccc(Cl)s3)n2)cc1` the remaining binding was 35% (binding; competition with immobilised ligand; 1 µM).
The remaining binding of `N[C@H]1CCN(c2nccc(-c3cnn4ncccc34)n2)C1` is reported as 91% (binding; 1 µM).
For `COc1cnc(Nc2cccc(S(N)(=O)=O)c2)nc1N1CCN(c2ccccc2)CC1`, the remaining binding was 73% (binding; competition with immobilised ligand; 1 µM).
`O=c1nc(-c2ccccn2)sc2ccccc12` has a remaining binding of 100% (binding; 1 µM).
`c1cnn2ncc(-c3ccnc(N4CCC45COC5)n3)c2c1` has a remaining binding of 76% (binding; 1 µM).
The remaining binding of `CC(=O)N1CCC(c2ccc(C(=O)NC(=N)N)cc2C(F)(F)F)CC1` is reported as 100% (binding; 1 µM).
For `COc1ccnn2ncc(-c3ccnc(N(C)C)n3)c12`, the remaining binding was 100% (binding; 1 µM).
The remaining binding of `CCc1ccccc1C(=O)Nc1n[nH]c2c(C)c(F)c(C3C(C#N)=C(C)N(C)C(C)=C3C#N)cc12` is reported as 81% (binding; 1 µM).
For `FC(F)(F)Oc1cccc(-c2cnc3ccc(-c4ccncc4)nn23)c1`, the remaining binding was 14% (cell-free assay; competition with immobilised ligand; 5 µM).
The remaining binding of `O=C(O)c1cc(-c2ccc(C3CCNCC3)cc2)c2ccc(-c3ccc(C(F)(F)F)cc3)cc2c1` is reported as 100% (binding; 1 µM).
With `O=C(c1ccc(Nc2ncc(Cl)c(-c3ccc(Cl)s3)n2)cc1)N1CCC(N2CCCC2)CC1` the remaining binding was 41% (binding; competition with immobilised ligand; 1 µM).
The remaining binding of `CN(C(=O)c1ccccc1)c1cc(N(C)c2ccc3c(c2)CCc2ccc(C(=O)NCCN4CCOCC4)cc2C3=O)ccc1F` is reported as 100% (binding; 1 µM).
`C[C@@H]1CCN(c2nccc(-c3cnn4ncccc34)n2)C1` has a remaining binding of 71% (binding; 1 µM).
`CC(=O)C1=C(C)N(c2cccc(C(F)(F)F)c2)C(=O)N[C@@H]1c1ccc(C#N)nc1` gave a remaining binding of 100% (binding; 1 µM).
With `O=C(Nc1c[nH]nc1C(=O)NC1CCNCC1)c1cc(F)cc(F)c1` the remaining binding was 100% (binding; competition with immobilised ligand; 1 µM).
